High-throughput results deposited in PubChem by Broad Institute.
Hits are enriched below; roughly 2.1% of the tested compounds scored in any of these assays.
PGC1a acetyl inh – modulators of PGC1a acetylation; U2OS PGC1a acetylation, AlphaScreen anti-acetyl-lysine; with virally co-expressed GCN5 acetyltransferase; inhibition, % at 15.6 µM; 350,000 compounds, 0.17% hits; AID 651687;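 active = every replicate shows inhibition of at least 40%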;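 also: 0% = neutral control wells and 100% = positive control wells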
AF4-AF9 inh – blocks AF4 peptide binding to human AF9 | P42568 | AlphaScreen, biotin-AF4 peptide binding to FLAG-AF9 | inhibition, % at 10 µM | 350,000 compounds, 0.47% hits;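 active = every replicate reaching a set inhibition limit, whatever the replicate mean, cut at about 25% in these data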;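 also: 0% = plate neutral control median and 100% = total signal loss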
Target sequence (P42568 whole entry, looked up): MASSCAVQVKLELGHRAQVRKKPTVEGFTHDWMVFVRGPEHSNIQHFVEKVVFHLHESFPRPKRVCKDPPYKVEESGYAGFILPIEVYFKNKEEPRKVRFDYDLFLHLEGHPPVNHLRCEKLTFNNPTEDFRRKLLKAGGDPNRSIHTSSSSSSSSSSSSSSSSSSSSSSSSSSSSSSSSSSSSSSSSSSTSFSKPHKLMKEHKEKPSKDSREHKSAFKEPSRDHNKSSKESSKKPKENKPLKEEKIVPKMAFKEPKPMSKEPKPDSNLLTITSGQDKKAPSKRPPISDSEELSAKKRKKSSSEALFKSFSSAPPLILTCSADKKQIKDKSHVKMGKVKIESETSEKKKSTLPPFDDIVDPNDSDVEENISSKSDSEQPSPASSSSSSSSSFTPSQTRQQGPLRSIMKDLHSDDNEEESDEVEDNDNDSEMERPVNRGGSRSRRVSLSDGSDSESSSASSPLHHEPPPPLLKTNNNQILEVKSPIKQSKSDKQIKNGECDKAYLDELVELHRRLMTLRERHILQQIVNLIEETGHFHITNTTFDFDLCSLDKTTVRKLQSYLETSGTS
INS-1E GSIS act – GLuc luminescence reporter in INS-1E cells, primary screen for activators of glucose-dependent secretion of insulin; INS-1E GLuc reporter insulin secretion, 2-3 h; activation, % at 16.6 µM; 370,000 compounds, 0.61% hits;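 active = lowest replicate activation of at least 40%, so every replicate reaches that level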;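 also: 0% = median of neutral control wells and 100% = median of IBMX positive control wells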
XiGFP reactiv – reactivates the inactive X chromosome in mouse fibroblasts. XiGFP mouse fibroblasts, % GFP-positive cells imaging, 3 d; cells co-treated with 5-aza-dC sensitizer; scaled so ellipticine positive control = 100%. activation, % at 7.58 µM. 360,000 compounds, 0.055% hits. AID 743238;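 active = mean normalized replicate activation at least 10% and every replicate at or above 10%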;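 also: 0% = median of on-plate neutral control wells and 100% = ellipticine 6 µM median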
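Schedule: 3 d treatment, 15 min room-temperature fixation; system: 68-5-11 XiGFP fibroblast line; buffer or medium: DMEM plus 5-aza-dC sensitizer; control set: ellipticine 6 µM positive control; compound: one concentration, pinned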
PAX8 inh HTS – PAX8 transcriptional activity inhibition; 360,000 compounds, 1.2% hits; RMG-I TPO-luciferase reporter, SteadyGlo, 24 h; AID 652154; inhibition, % at 12.6 µM;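 active = mean replicate inhibition at least 60% with every replicate also reaching 60%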;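 also: luciferase light reporting Pax8 driven TPO promoter activity; plate controls were median of neutral control wells for no effect and mitoxantrone controls for full effect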
EWS-Fli block – EWS/Fli transcriptional activity inhibition; A673 NR0B1-luciferase reporter, viability-normalised; inhibition, % at 12.6 µM; 350,000 compounds, 0.67% hits; AID 651661;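 active = mean inhibition of at least 50% after viability correction, with every replicate also passing that limit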;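 also: firefly luciferase signal divided by Alamar Blue viability fluorescence both relative to DMSO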
The depositor's hits bear a star; nt = no result shown; ! = not active in a repeat.

SMILES	PGC1a acetyl inh	AF4-AF9 inh	INS-1E GSIS act	XiGFP reactiv	PAX8 inh HTS	EWS-Fli block
COc1ccc(C(=O)c2sc(Nc3ccccc3)c(C(=O)Nc3ccc(OC)c(OC)c3)c2N)cc1	-10	nt	nt	nt	-28	nt
C=CCn1c(C)c(/C=C/c2cc[n+](C)cc2)c2ccccc21	nt	4	-37	6	53	4
O=C(C1CCCC1)N1[C@@H]2CN(S(=O)(=O)c3ccccc3)c3ccccc3[C@@H]2[C@@H]1CO	-17	1	-2	0	-35	-2
COc1ccc(N/C=C\C(=O)c2ccc(C)cc2)cc1OC	nt	3	6	0	-108	-106
COC(=O)[C@H]1[C@H](CO)[C@H]2Cn3c(ccc(-c4ccccc4F)c3=O)[C@H]2N1Cc1cccnc1	nt	1	1	0	-1	-3
COC(=O)c1ccccc1NC(=O)CSc1nc(-c2ccco2)cc(C(F)(F)F)n1	3	-24	0	nt	nt	51*
O=C(CCl)N1c2ccccc2CCc2ccccc21	-3	0	-7	0	17	84*
c1ccc(-c2nnc3ccc(N4CCC5(CC4)OCCO5)nn23)cc1	-10	nt	61*	nt	nt	nt
COc1ccc2c3c(n(C)c2c1)[C@@H](CO)N(C(=O)C1CCCC1)CC31CCN(Cc2cccc(F)c2)CC1	nt	38*	-29	1	48	39
CCc1c(C)sc2nc3c(C(=O)N4CCOCC4)cc(C(=O)c4ccccc4O)cn3c(=O)c12	-6	21	-2	0	8	10
CCSc1nnc(NC(=O)c2csc(C)c2)s1	0	nt	99*	nt	nt	nt
COc1ccc(CCNc2ccncn2)cc1OC	nt	nt	45*	nt	nt	nt
C[C@@H]1CCCCO[C@@H](CN(C)S(=O)(=O)c2ccc(Cl)cc2)[C@@H](C)CN([C@H](C)CO)C(=O)c2cc(NC(=O)Nc3ccc(C(F)(F)F)cc3)ccc2O1	7	nt	1	0	-7	-8
C[C@@H]1CN([C@@H](C)CO)C(=O)c2cc(NS(=O)(=O)c3ccc(F)cc3)ccc2O[C@@H](C)CCCCO[C@H]1CN(C)CC1CCCCC1	-12	-5	-9	0	6	14
C[C@@H]1CN([C@@H](C)CO)C(=O)c2cccc(NC(=O)CCCCCC(=O)Nc3ccccc3N)c2O[C@H]1CN(C)Cc1ccc(Cl)c(Cl)c1	-26	-11	1	0	52	33
C=CC[C@@H](CC(=O)N(CCO)Cc1ccccc1)C(=O)N[C@@H](COC(=O)[C@@H](CC=C)Cc1ccc(F)cc1)Cc1c[nH]c2ccccc12	nt	3	-15	0	50	-6
Cc1ccc(S(=O)(=O)Nc2ccc3c(c2)C(=O)N([C@@H](C)CO)C[C@@H](C)[C@H](CN(C)S(=O)(=O)c2ccc(C)cc2)O3)cc1	6	-1	-14	0	16	3
CO[C@@H]1CN(C)C(=O)c2ccc(NC(=O)C3CC3)cc2OC[C@H](C)N(Cc2ccccc2)C[C@@H]1C	-1	-5	-3	0	nt	-7
C[C@H](CO)N1C[C@H](C)[C@H](CN(C)Cc2ccc(C(F)(F)F)cc2)OCCCC[C@H](C)Oc2ccc(NS(=O)(=O)c3ccc(F)cc3)cc2C1=O	17	0	-15	0	106*	73*
C=C(CN(C)C)C(=O)c1cc(C)ccc1C	-82	-6	90*	1	52	33
CO[C@@H]1CN(C)C(=O)c2ccc(NC(=O)C3CCOCC3)cc2OC[C@H](C)N(Cc2nccs2)C[C@H]1C	2	2	20	0	nt	-1
COC(=O)c1c(C)oc2ccc(NS(=O)(=O)c3cccs3)cc12	7	nt	nt	nt	nt	nt
O=C(Nc1ccc(F)cc1)N[C@@H]1CC[C@@H](CCNC(=O)c2ccccc2F)O[C@H]1CO	1	-6	2	0	nt	1
COc1ccc(CN2CC3(CN(C(=O)C4CCOCC4)C3)c3c(n(C)c4cc(OC)ccc34)[C@@H]2CO)cc1	3	1	2	0	nt	0
CCN1CCSc2ccc(C(=O)NCc3ccccc3F)cc21	0	25*	nt	0	14	-2
SMILES	PGC1a acetyl inh	AF4-AF9 inh	INS-1E GSIS act	XiGFP reactiv	PAX8 inh HTS	EWS-Fli block
C[C@@H]1CN([C@@H](C)CO)C(=O)Cc2cc(NS(=O)(=O)c3ccc(Cl)cc3)ccc2O[C@H]1CN(C)Cc1ccc(Oc2ccccc2)cc1	-7	3	-9	-1	106*	-23
CC(C)Cn1c2c(c(=O)[nH]c1=O)C(C(F)(F)F)(C(F)(F)F)N=C(CCC1CCCCC1)N2	nt	nt	54*	nt	nt	nt
Cc1ccc(OCC(=O)Nc2ccc3c(c2)nc(CCN2CCN(c4ccccn4)CC2)n3C)cc1	nt	-5	11	0	52	16
N#C[C@@H]1[C@@H](c2ccc(-c3ccccc3)cc2)[C@@H](CO)N1C(=O)Cc1ccncc1	63*	-1	20	0	68*	-11
CCCCN(C=O)c1c(CC)nc2ccc(C(=O)N(CC)CCN(C)C)cn12	5	1	11	0	-4	0
Cc1ccc(NC(=O)c2ccc([N+](=O)[O-])o2)cc1S(=O)(=O)N1CCOCC1	-191	3	-24	0	84*	49
Cc1ccc(S(=O)(=O)Nc2ccc3c(c2)C(=O)N([C@@H](C)CO)C[C@H](C)[C@@H](CN(C)Cc2ccc(C(F)(F)F)cc2)OCCCC[C@H](C)O3)cc1	-10	1	-2	0	80*	15
O=C(Cc1cccnc1)N[C@@H]1CC[C@@H](CCn2cc(Cc3ccccc3)nn2)O[C@@H]1CO	-1	-1	-1	0	-7	6
C[C@@H]1CN([C@@H](C)CO)C(=O)CCCn2cc(nn2)CO[C@@H]1CN(C)C(=O)Nc1ccccc1F	7	nt	3	0	0	-3
OCCNc1nc(N2CCCCC2)nc2ccccc12	67*	2	9	0	-7	-2
COc1ccc2c3c(n(C)c2c1)[C@H](CO)NCC31CCN(Cc2cc(-c3ccccc3)on2)CC1	69*	39*	12	0	82*	-6
